Measurements: ChEMBL document CHEMBL3616417, “Discovery of selective N-[3-(1-methyl-piperidine-4-carbonyl)-phenyl]-benzamide-based 5-HT₁ F receptor agonists: Evolution from bicyclic to monocyclic cores” (Bioorg Med Chem Lett, 2015)
The source made the active and inactive calls. No cut-off for these calls is given here.

How the values were obtained:
[1] = biological target: 5-hydroxytryptamine receptor 1D (Homo sapiens) (UniProt P28221); experiment: Binding affinity to human 5HT1D receptor by radioligand binding assay
Sequence of 5-hydroxytryptamine receptor 1D (Homo sapiens) (P28221 whole entry): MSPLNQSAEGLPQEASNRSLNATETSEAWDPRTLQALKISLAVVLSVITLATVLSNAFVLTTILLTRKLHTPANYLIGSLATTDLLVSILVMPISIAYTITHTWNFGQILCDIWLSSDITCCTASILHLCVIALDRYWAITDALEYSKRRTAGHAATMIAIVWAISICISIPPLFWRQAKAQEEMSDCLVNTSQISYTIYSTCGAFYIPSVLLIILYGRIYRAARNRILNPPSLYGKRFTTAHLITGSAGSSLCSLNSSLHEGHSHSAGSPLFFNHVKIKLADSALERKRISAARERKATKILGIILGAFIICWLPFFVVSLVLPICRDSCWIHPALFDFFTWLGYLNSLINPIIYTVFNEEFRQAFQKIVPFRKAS
Method in brief: (§1)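 In vitro radioligand displacement binding on cell lines expressing the appropriate human serotonin receptor subtype. Affinity is expressed as Ki (nM), each the mean of at least two determinations.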

[2] = biological target: T1, 5-hydroxytryptamine receptor 1A (Homo sapiens) (UniProt P08908); experiment: Binding affinity to human 5HT1A receptor by radioligand binding assay; method in brief: as §1
T1 sequence (whole entry): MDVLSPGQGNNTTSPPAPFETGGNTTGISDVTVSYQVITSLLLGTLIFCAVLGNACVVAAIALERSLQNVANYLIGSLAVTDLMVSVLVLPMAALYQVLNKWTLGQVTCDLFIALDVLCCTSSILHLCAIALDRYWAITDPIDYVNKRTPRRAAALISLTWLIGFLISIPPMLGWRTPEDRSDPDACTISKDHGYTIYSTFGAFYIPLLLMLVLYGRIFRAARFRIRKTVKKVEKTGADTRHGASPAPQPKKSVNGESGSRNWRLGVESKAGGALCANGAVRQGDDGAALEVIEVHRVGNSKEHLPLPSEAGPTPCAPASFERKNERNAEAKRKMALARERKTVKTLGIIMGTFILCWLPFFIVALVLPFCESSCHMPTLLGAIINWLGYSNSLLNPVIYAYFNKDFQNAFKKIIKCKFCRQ

[3] = biological target: T1, 5-hydroxytryptamine receptor 1A (Homo sapiens); experiment: Inhibition of radioligand binding to human 5HT1A receptor at 10 uM
Method in brief: (§2)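 Single-concentration radioligand displacement at 10 µM test compound in cell lines expressing the human 5-HT1A, 5-HT1B or 5-HT1D receptor. Read-out is percent inhibition of radioligand binding.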

[4] = biological target: 5-hydroxytryptamine receptor 1B (Homo sapiens) (UniProt P28222); experiment: Inhibition of radioligand binding to human 5HT1B receptor at 10 uM; method in brief: as §2
Sequence of 5-hydroxytryptamine receptor 1B (Homo sapiens) (P28222 whole entry): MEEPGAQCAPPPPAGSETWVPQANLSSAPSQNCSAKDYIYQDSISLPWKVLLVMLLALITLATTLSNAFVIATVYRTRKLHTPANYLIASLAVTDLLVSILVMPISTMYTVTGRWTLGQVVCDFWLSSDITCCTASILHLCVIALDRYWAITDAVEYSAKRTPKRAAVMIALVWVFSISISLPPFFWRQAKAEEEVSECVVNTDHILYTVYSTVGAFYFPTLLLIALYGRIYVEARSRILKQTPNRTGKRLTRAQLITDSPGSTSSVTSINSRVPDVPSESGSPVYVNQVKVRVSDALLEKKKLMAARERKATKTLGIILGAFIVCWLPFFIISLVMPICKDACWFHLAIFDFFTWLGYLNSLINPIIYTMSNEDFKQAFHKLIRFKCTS

[5] = biological target: 5-hydroxytryptamine receptor 1B (Homo sapiens) (UniProt P28222); experiment: Binding affinity to human 5HT1B receptor by radioligand binding assay; method in brief: as §1
[6] = biological target: 5-hydroxytryptamine receptor 1D (Homo sapiens) (UniProt P28221); experiment: Inhibition of radioligand binding to human 5HT1D receptor at 10 uM; method in brief: as §2
[7] = biological target: 5-HT1A/5-HT1F (Homo sapiens) (UniProt P30939+P08908); experiment: Selectivity index, ratio of Ki for human 5HT1A receptor to Ki for human 5HT1F receptor
Method in brief: (§3)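 Ratio of the Ki at the 5-HT1A, 5-HT1B or 5-HT1D receptor to the Ki at the 5-HT1F receptor. Each Ki comes from at least two radioligand binding determinations in cell lines expressing the human receptor.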

[8] = biological target: 5-HT1B/5-HT1F (Homo sapiens) (UniProt P30939+P28222); experiment: Selectivity index, ratio of Ki for human 5HT1B receptor to Ki for human 5HT1F receptor; method in brief: as §3
Sequence of 5-HT1B/5-HT1F (Homo sapiens) (P28222 whole entry, looked up, one chain of several): as the sequence (P28222 whole entry) above

[9] = biological target: 5-HT1D/5-HT1F (Homo sapiens) (UniProt P30939+P28221); experiment: Selectivity index, ratio of Ki for human 5HT1D receptor to Ki for human 5HT1F receptor; method in brief: as §3
Sequence of 5-HT1D/5-HT1F (Homo sapiens) (P28221 whole entry, looked up, one chain of several): as the sequence (P28221 whole entry) above

[10] = biological target: T2, 5-hydroxytryptamine receptor 1F (Homo sapiens, UniProt P30939); experiment: Binding affinity to human 5HT1F receptor by radioligand binding assay; method in brief: as §1
T2 sequence (P30939 whole entry): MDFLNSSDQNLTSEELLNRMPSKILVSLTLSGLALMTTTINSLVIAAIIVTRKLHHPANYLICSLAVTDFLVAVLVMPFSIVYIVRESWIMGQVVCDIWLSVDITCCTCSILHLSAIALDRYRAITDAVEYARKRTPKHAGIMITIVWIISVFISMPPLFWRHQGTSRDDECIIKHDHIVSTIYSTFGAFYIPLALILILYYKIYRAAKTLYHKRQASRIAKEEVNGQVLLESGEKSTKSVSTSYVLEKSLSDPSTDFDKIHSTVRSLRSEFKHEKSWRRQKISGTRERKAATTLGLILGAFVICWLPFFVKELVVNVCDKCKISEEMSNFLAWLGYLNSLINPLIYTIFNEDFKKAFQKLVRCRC

[11] = biological target: T2, 5-hydroxytryptamine receptor 1F; experiment: Agonist activity at human 5HT1F receptor expressed in LM(tk-) cells by [35S]GTPgammaS binding assay; format: functional, cell-based
[12] = biological target: T3, 5-hydroxytryptamine receptor 1F (Homo sapiens) (UniProt P30939); experiment: Agonist activity at human 5HT1F receptor expressed in LM(tk-) cells by [35S]GTPgammaS binding assay relative to 5-HT; format: functional, cell-based
T3 sequence (whole entry): T2 sequence (P30939 whole entry)

SMILES | Activity [1] | Activity [2] | inhibition [3] | inhibition [4] | Activity [5] | inhibition [6] | Ratio Ki [7] | Ratio Ki [8] | Ratio Ki [9] | Ki [10] | EC50 [11] | Emax [12]
CN1CCC(C(=O)c2cc(NC(=O)c3ccc(F)cc3)ccn2)CC1 | inactive | inactive | < 50% | < 50% | inactive | < 50% | – | – | – | – | – | –
CN1CCC(C(=O)c2ccnc(NC(=O)c3ccc(F)cc3)c2)CC1 | – | – | – | – | – | – | 0.7 | 2 | 0.5 | 2400 nM | – | –
CN1CCC(C(=O)c2cccc(NC(=O)c3ccc(F)cc3)c2O)CC1 | inactive | inactive | < 50% | – | – | < 50% | – | 2.5 | – | 1100 nM | – | –
CN1CCC(C(=O)c2cccc(NC(=O)c3ccc(F)cc3)n2)CC1 | – | – | – | < 50% | inactive | – | 91 | – | 110 | 9.5 nM | 110 nM | 90%
CN1CCC(c2c[nH]c3ccc(NC(=O)c4ccc(F)cc4)cc23)CC1 | – | – | – | – | – | – | 5 | 54 | 98 | – | – | –
CN1CCC(C(=O)c2cccc(NC(=O)c3ccc(F)cc3)c2Cl)CC1 | – | – | – | – | – | – | 0.3 | 1.6 | 0.2 | 1700 nM | – | –
COc1c(NC(=O)c2ccc(F)cc2)cccc1C(=O)C1CCN(C)CC1 | – | – | – | – | – | – | 0.5 | 4.3 | 3.4 | 610 nM | – | –
CN1CCC(C(=O)c2cccc(NC(=O)c3ccc(F)cc3)c2F)CC1 | inactive | inactive | < 50% | < 50% | inactive | < 50% | – | – | – | 8.3 nM | 55 nM | 85%
CN1CCC(C(=O)c2cc(F)cc(NC(=O)c3ccc(F)cc3)c2)CC1 | inactive | – | – | < 50% | inactive | < 50% | 22 | – | – | 41 nM | – | –
Cc1c(NC(=O)c2ccc(F)cc2)cccc1C(=O)C1CCN(C)CC1 | inactive | inactive | < 50% | < 50% | inactive | < 50% | – | – | – | 870 nM | – | –
CN1CCC(C(=O)c2cccc(NC(=O)c3ccc(F)cc3)c2)CC1 | – | – | – | < 50% | inactive | – | 170 | – | 730 | 5.1 nM | 87 nM | 79%
CN1CCC(C(=O)c2ccc(F)c(NC(=O)c3ccc(F)cc3)c2)CC1 | inactive | – | – | < 50% | inactive | < 50% | 2 | – | – | 530 nM | – | –
CN1CCC(C(=O)c2cc(NC(=O)c3ccc(F)cc3)ccc2F)CC1 | inactive | inactive | < 50% | < 50% | inactive | < 50% | – | – | – | 1300 nM | – | –
CN1CCC(C(=O)c2cncc(NC(=O)c3ccc(F)cc3)c2)CC1 | – | – | – | < 50% | inactive | – | 1 | – | 0.6 | 3200 nM | – | –
